Measurements published in ChEMBL document CHEMBL5724801, “EUbOPEN Chemogenomics Library - Multiplex” (2024).
Where “and” joins values, the source holds several entries; their conditions need not be identical. Identical values can stand only once.

Tested on: Fibroblast
Assay: Multiplex assay against human fibroblast
Type: toxicity, cell-based
In short: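 Per cents of healthy-nucleus cells form the tubulin, mitochondrial-mass and membrane-permeability phenotype values. Live cells were stained at seeding with Hoechst33342, BioTracker Green Microtubule Cytoskeleton Dye, MitoTracker Red and Annexin V Alexa Fluor 680. After compound addition they were imaged on a CQ1 microscope at 37°C and 5% CO2, and CellPathfinder machine-learning gating split them into Hoechst high-intensity objects or normal cells, normal cells into healthy, pyknosed or fragmented nuclei, and pyknosed cells into mitotic or apoptotic.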

[1] = 12 h, 1 µM, compound concentration 1 uM
[2] = 12 h, 10 µM, compound concentration 10 uM
[3] = 24 h, 1 µM, compound concentration 1 uM
[4] = 24 h, 10 µM, compound concentration 10 uM
[5] = 48 h, 1 µM, compound concentration 1 uM
[6] = 48 h, 10 µM, compound concentration 10 uM

With `CCn1c(-c2ccncc2)cc2c1CCNC2=O` the “Population Apoptotic (%)” value [1] was 13.79% and 16.67%, the “Population Fragmented Nuclei (%)” value [1] was 13.56% and 3.83% and the “Population Healthy Nuclei (%)” value [1] was 70.06% and 79.78%. The “Population Hoechst High Intensity Objects (%)” value [1] was 0%, the “Population Membrane Permeable-Phenotype (%)” value [1] was 2.42% and 2.74% and the “Population Mitochondria Different-Phenotype (%)” value [1] was 8.06% and 6.85%. The “Population Mitotic Cells (%)” value [1] was 86.21% and 83.33%, the “Population Normal (%)” value [1] was 100% and the “Population Pyknosed Nuclei (%)” value [1] was 16.38% and 16.39%. The “Population Tubulin-Different-Phenotype (%)” value [1] was 12.9% and 11.64%, the “Total Cell Count” value [1] was 177 and 183 and the “Population Healthy Nuclei (%)” value [2] was 69.44% and 89.58%. The “Population Hoechst High Intensity Objects (%)” value [2] was 0%, the “Population Membrane Permeable-Phenotype (%)” value [2] was 6.4% and 2.91% and the “Population Mitochondria Different-Phenotype (%)” value [2] was 11.2% and 12.79%. For the same compound, the “Population Mitotic Cells (%)” value [2] was 88.89% and 60%, the “Population Normal (%)” value [2] was 100% and the “Population Pyknosed Nuclei (%)” value [2] was 15% and 7.81%. For the same compound, the “Population Tubulin-Different-Phenotype (%)” value [2] was 12% and 12.79%, the “Total Cell Count” value [2] was 180 and 192 and the “Population Apoptotic (%)” value [3] was 19.51% and 13.16%. For the same compound, the “Population Healthy Nuclei (%)” value [3] was 62.05% and 74.05%, the “Population Hoechst High Intensity Objects (%)” value [3] was 0% and the “Population Membrane Permeable-Phenotype (%)” value [3] was 4.96% and 1.46%. The “Population Mitochondria Different-Phenotype (%)” value [3] was 7.44% and 7.3%, the “Population Mitotic Cells (%)” value [3] was 80.49% and 86.84% and the “Population Normal (%)” value [3] was 100%. The “Population Pyknosed Nuclei (%)” value [3] was 21.03% and 20.54%, the “Population Tubulin-Different-Phenotype (%)” value [3] was 16.53% and 14.6% and the “Total Cell Count” value [3] was 195 and 185. For the same compound, the “Population Healthy Nuclei (%)” value [4] was 70.39% and 84.97%, the “Population Hoechst High Intensity Objects (%)” value [4] was 0% and the “Population Membrane Permeable-Phenotype (%)” value [4] was 7.14% and 3.66%. The “Population Mitochondria Different-Phenotype (%)” value [4] was 6.35% and 12.8%, the “Population Mitotic Cells (%)” value [4] was 92.86% and 57.69% and the “Population Normal (%)” value [4] was 100%. For the same compound, the “Population Pyknosed Nuclei (%)” value [4] was 15.64% and 13.47%, the “Population Tubulin-Different-Phenotype (%)” value [4] was 10.32% and 17.07% and the “Total Cell Count” value [4] was 179 and 193. For the same compound, the “Population Apoptotic (%)” value [5] was 33.33%, the “Population Fragmented Nuclei (%)” value [5] was 17.79% and 7.69% and the “Population Healthy Nuclei (%)” value [5] was 75% and 86.54%. The “Population Hoechst High Intensity Objects (%)” value [5] was 0%, the “Population Membrane Permeable-Phenotype (%)” value [5] was 3.85% and 5% and the “Population Mitotic Cells (%)” value [5] was 66.67%. The “Population Normal (%)” value [5] was 100%, the “Population Pyknosed Nuclei (%)” value [5] was 7.21% and 5.77% and the “Population Tubulin-Different-Phenotype (%)” value [5] was 23.08% and 22.22%. The “Total Cell Count” value [5] was 208, the “Population Apoptotic (%)” value [6] was 11.76% and 35.14% and the “Population Fragmented Nuclei (%)” value [6] was 16.11% and 6.99%. For the same compound, the “Population Healthy Nuclei (%)” value [6] was 65% and 73.12%, the “Population Hoechst High Intensity Objects (%)” value [6] was 0% and the “Population Membrane Permeable-Phenotype (%)” value [6] was 0% and 11.03%. For the same compound, the “Population Mitochondria Different-Phenotype (%)” value [6] was 20.51% and 11.76%, the “Population Mitotic Cells (%)” value [6] was 88.24% and 64.86% and the “Population Normal (%)” value [6] was 100%. For the same compound, the “Population Pyknosed Nuclei (%)” value [6] was 18.89% and 19.89%, the “Population Tubulin-Different-Phenotype (%)” value [6] was 6.84% and 18.38% and the “Total Cell Count” value [6] was 180 and 186.

For `O=C1NC(NC23CC4CC(CC(C4)C2)C3)=N/C1=C\c1ccc2ncsc2c1`, the “Population Apoptotic (%)” value [1] was 51.97% and 44.44%, the “Population Fragmented Nuclei (%)” value [1] was 23.55% and 19.79% and the “Population Healthy Nuclei (%)” value [1] was 57.53% and 66.62%. The “Population Hoechst High Intensity Objects (%)” value [1] was 0%, the “Population Membrane Permeable-Phenotype (%)” value [1] was 1.3% and 2.27% and the “Population Mitochondria Different-Phenotype (%)” value [1] was 3.63% and 2.49%. For the same compound, the “Population Mitotic Cells (%)” value [1] was 48.03% and 55.56%, the “Population Normal (%)” value [1] was 100% and the “Population Pyknosed Nuclei (%)” value [1] was 18.93% and 13.6%. The “Population Tubulin-Different-Phenotype (%)” value [1] was 8.81% and 11.79%, the “Total Cell Count” value [1] was 671 and 662 and the “Population Apoptotic (%)” value [2] was 45.21% and 45.31%. For the same compound, the “Population Fragmented Nuclei (%)” value [2] was 36.23% and 36.1%, the “Population Healthy Nuclei (%)” value [2] was 32.66% and 30.01% and the “Population Hoechst High Intensity Objects (%)” value [2] was 28.04% and 33.79%. The “Population Membrane Permeable-Phenotype (%)” value [2] was 0.36% and 0.46%, the “Population Mitochondria Different-Phenotype (%)” value [2] was 0% and the “Population Mitotic Cells (%)” value [2] was 54.79% and 54.69%. For the same compound, the “Population Normal (%)” value [2] was 71.96% and 66.21%, the “Population Pyknosed Nuclei (%)” value [2] was 31.11% and 33.89% and the “Population Tubulin-Different-Phenotype (%)” value [2] was 0.73% and 7.37%. The “Total Cell Count” value [2] was 1166 and 1092, the “Population Apoptotic (%)” value [3] was 49.15% and 52.44% and the “Population Fragmented Nuclei (%)” value [3] was 25.03% and 19.5%. The “Population Healthy Nuclei (%)” value [3] was 59% and 67.8%, the “Population Hoechst High Intensity Objects (%)” value [3] was 0% and 0.15% and the “Population Membrane Permeable-Phenotype (%)” value [3] was 2.52% and 1.37%. The “Population Mitochondria Different-Phenotype (%)” value [3] was 0.92% and 0.91%, the “Population Mitotic Cells (%)” value [3] was 50.85% and 47.56% and the “Population Normal (%)” value [3] was 100% and 99.85%. For the same compound, the “Population Pyknosed Nuclei (%)” value [3] was 15.97% and 12.69%, the “Population Tubulin-Different-Phenotype (%)” value [3] was 12.84% and 17.12% and the “Total Cell Count” value [3] was 739 and 647. The “Population Apoptotic (%)” value [4] was 48.2% and 49.02%, the “Population Fragmented Nuclei (%)” value [4] was 28.62% and 33.38% and the “Population Healthy Nuclei (%)” value [4] was 37.8% and 32.44%. For the same compound, the “Population Hoechst High Intensity Objects (%)” value [4] was 27.11% and 32.18%, the “Population Membrane Permeable-Phenotype (%)” value [4] was 0.64% and 0.41% and the “Population Mitochondria Different-Phenotype (%)” value [4] was 0.32% and 0%. For the same compound, the “Population Mitotic Cells (%)” value [4] was 51.8% and 50.98%, the “Population Normal (%)” value [4] was 72.89% and 67.82% and the “Population Pyknosed Nuclei (%)” value [4] was 33.57% and 34.18%. For the same compound, the “Population Tubulin-Different-Phenotype (%)” value [4] was 1.6% and 2.89%, the “Total Cell Count” value [4] was 1136 and 1100 and the “Population Apoptotic (%)” value [5] was 58.9% and 52.22%. The “Population Fragmented Nuclei (%)” value [5] was 13.24% and 13.94%, the “Population Healthy Nuclei (%)” value [5] was 69.8% and 71.47% and the “Population Hoechst High Intensity Objects (%)” value [5] was 0%. The “Population Membrane Permeable-Phenotype (%)” value [5] was 1.5% and 2.72%, the “Population Mitochondria Different-Phenotype (%)” value [5] was 1.5% and 0.91% and the “Population Mitotic Cells (%)” value [5] was 41.1% and 47.78%. The “Population Normal (%)” value [5] was 100%, the “Population Pyknosed Nuclei (%)” value [5] was 16.96% and 14.59% and the “Population Tubulin-Different-Phenotype (%)” value [5] was 20.97% and 31.75%. The “Total Cell Count” value [5] was 861 and 617, the “Population Apoptotic (%)” value [6] was 50.75% and 49.7% and the “Population Fragmented Nuclei (%)” value [6] was 29.22% and 30.74%. For the same compound, the “Population Healthy Nuclei (%)” value [6] was 35.44% and 26.72%, the “Population Hoechst High Intensity Objects (%)” value [6] was 25.71% and 37.77% and the “Population Membrane Permeable-Phenotype (%)” value [6] was 0.6% and 0.49%. For the same compound, the “Population Mitochondria Different-Phenotype (%)” value [6] was 0.6% and 0%, the “Population Mitotic Cells (%)” value [6] was 49.25% and 50.3% and the “Population Normal (%)” value [6] was 74.29% and 62.23%. The “Population Pyknosed Nuclei (%)” value [6] was 35.34% and 42.54%, the “Population Tubulin-Different-Phenotype (%)” value [6] was 1.19% and 2.91% and the “Total Cell Count” value [6] was 1276 and 1239.
